Source: ChEMBL document CHEMBL1649506, “Novel antiviral agent DTriP-22 targets RNA-dependent RNA polymerase of enterovirus 71” (Antimicrob Agents Chemother, 2009)
Calls of active or inactive are those of the source. No cut-off for these calls is given here.

Columns and labels:
[1] = tested on: Enterovirus A71; experiment: Antiviral activity against 1 MOI EV71 infected in human RD cells assessed as viral progeny production at 1 uM treated 4 hrs postadsorption measured after 16 hrs; assay type: functional
[2] = tested on: Influenza B virus; experiment: Antiviral activity against influenza B virus infected in human RD cells assessed as protection against virus-induced cytopathogenicity; assay type: functional, organism-based
In short: (§1)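 CPE neutralization test: cells seeded at 3 × 10^4/well and grown 24 h at 37°C, infected at MOI 0.005 PFU/cell. After adsorption, medium with 2% FBS and compound (twofold dilutions from 25 μM) or 0.5% DMSO added. Incubated 64 h at 35°C, then formaldehyde-fixed and crystal violet-stained, read at OD570. Triplicate, repeated at least twice. EC50 interpolated between bracketing dilutions.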

[3] = Cytotoxicity against human RD cells after 16 hrs by MTS-based assay; assay type: cell-based
[4] = tested on: Enterovirus A71; experiment: Antiviral activity against 0.001 MOI EV71 infected in human RD cells assessed as inhibition of viral plaque formation 16 hrs by plaque formation assay; assay type: functional, organism-based; settings: Enterovirus A
In short: (§2)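 Virus yield assay: RD cells (6 × 10^5/well) infected with EV71 TW/2231/98 at the stated MOI for 1 h at room temperature, washed twice, then kept in 2% FBS medium with compound (0–2.5 μM) at 35°C. At 16 h p.i., supernatant and debris pooled and titrated by plaque assay in RD cells (0.3% agarose overlay, 4 days at 35°C, crystal violet, PFU/ml).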

[5] = tested on: Coxsackievirus B1; experiment: Antiviral activity against Coxsackievirus B1 infected in human RD cells assessed as protection against virus-induced cytopathogenicity; assay type: functional, organism-based; settings: Enterovirus B; in short: as §1
[6] = tested on: Enterovirus A71; experiment: Antiviral activity against 1 MOI EV71 infected in human RD cells assessed as inhibition of viral progeny production at 1 uM treated 4 hrs postadsorption measured after 16 hrs; assay type: functional, organism-based
[7] = tested on: Enterovirus A71; experiment: Inhibition of EV71 recombinant 3D polymerase expressed in Escherichia coli BL21 (DE3) by polymerase elongation assay
In short: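 His-tagged EV71 3D polymerase made in E. coli BL21(DE3) (50 μM IPTG, 25°C, 4 h) and purified on a nickel column. Assay used 1 μM enzyme in 50 mM HEPES pH 7.5, 5 mM MgCl2, 60 μM ZnCl2, 10 mM 2-mercaptoethanol, 5 μM UTP plus [α-32P]UTP, and dT15/poly(rA)300 primer/template. Run 10 min at 30°C, stopped with EDTA, product captured on DE81 filters and counted by scintillation.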

[8] = tested on: Coxsackievirus B3; experiment: Antiviral activity against Coxsackievirus B3 infected in human RD cells assessed as protection against virus-induced cytopathogenicity; assay type: functional, organism-based; settings: Enterovirus B; in short: as §1
[9] = Selectivity index, ratio of CC50 for human RD cells to EC50 for 1 MOI EV71 infected in human RD cells
[10] = tested on: Enterovirus A71; experiment: Antiviral activity against EV71 harboring 2C […] T256A mutant gene infected in human RD cells assessed as inhibition of viral plaque formation 16 hrs by plaque formation assay; assay type: functional, organism-based; settings: Enterovirus A
[11] = tested on: Coxsackievirus B5; experiment: Antiviral activity against Coxsackievirus B5 infected in human RD cells assessed as protection against virus-induced cytopathogenicity; assay type: functional, organism-based; settings: Enterovirus B; in short: as §1
[12] = tested on: Echovirus E9; experiment: Antiviral activity against Echovirus 9 infected in human RD cells assessed as protection against virus-induced cytopathogenicity; assay type: functional, organism-based; settings: Enterovirus B; in short: as §1
[13] = tested on: Coxsackievirus B4; experiment: Antiviral activity against Coxsackievirus B4 infected in human RD cells assessed as protection against virus-induced cytopathogenicity; assay type: functional, organism-based; settings: Enterovirus B; in short: as §1
[14] = tested on: Enterovirus A71; experiment: Antiviral activity against 1 MOI EV71 infected in human RD cells assessed as inhibition of viral RNA production at 2 uM after 6 to 14 hrs by real-time RT-PCR analysis; assay type: functional; settings: Enterovirus A
In short: (§3)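 RD cells infected with EV71 at MOI 1 PFU/cell for 1 h at room temperature, washed, then kept in medium with 2 μM compound at 35°C. Intracellular RNA extracted at intervals p.i. Viral RNA quantified by TaqMan real-time RT-PCR, or by slot blot with DIG-labelled genome- and antigenome-specific RNA probes. Compared with DMSO at each time point.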

[15] = tested on: Enterovirus A71; experiment: Antiviral activity against 1 MOI EV71 infected in human RD cells assessed as inhibition of viral RNA production at 2 uM after 6 to 14 hrs by slot blot analysis; assay type: functional, organism-based; in short: as §3
[16] = tested on: Enterovirus A71; experiment: Antiviral activity against 1 MOI EV71 infected in human RD cells assessed as inhibition of viral plaque formation 16 hrs by plaque formation assay; assay type: functional, organism-based; settings: Enterovirus A; in short: as §2
[17] = tested on: Enterovirus A71; experiment: Antiviral activity against 0.001 PFU/cell EV71 infected in human RD cells assessed as inhibition of viral plaque formation at 0.1 uM after 16 hrs by plaque formation assay; assay type: functional; set-up: scale not given: the % may be the effect or the level left; in short: as §2
[18] = tested on: Enterovirus A71; experiment: Antiviral activity against EV71 harboring 3D […] R163K/S264L mutant gene infected in human RD cells assessed as inhibition of viral plaque formation 16 hrs by plaque formation assay; assay type: functional, organism-based; settings: Enterovirus A
[19] = tested on: Enterovirus A71; experiment: Antiviral activity against 0.001 PFU/cell EV71 TW/2231/98 infected in human RD cells assessed as inhibition of viral plaque formation after 16 hrs by plaque formation assay; assay type: functional, organism-based; settings: Enterovirus A, TW/2231/98, RD; in short: as §2
[20] = tested on: Coxsackievirus A16; experiment: Antiviral activity against Coxsackievirus A16 infected in human RD cells assessed as protection against virus-induced cytopathogenicity; assay type: functional, cell-based; settings: Enterovirus A; in short: as §1
[21] = tested on: Enterovirus A71; experiment: Antiviral activity against 0.001 PFU/cell EV71 TW/2231/98 infected in human RD cells assessed as inhibition of viral plaque formation after 14 passages by plaque formation assay; assay type: functional, organism-based; settings: Enterovirus A, TW/2231/98, RD
[22] = tested on: Enterovirus A71; experiment: Inhibition of EV71 recombinant 3D polymerase expressed in Escherichia coli BL21 (DE3) assessed as inhibition of Vpg-pU(pU) synthesis at 250 to 500 uM by gel electrophoresis
In short: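 VPg uridylylation: 1 μM recombinant EV71 3D with 2 μg synthetic VPg, 0.5 μg poly(rA)300, 10 μM UTP plus 0.04 μM [α-32P]UTP, in 50 mM HEPES pH 7.5 with 2.5 mM Mn(OAc)2 and 8% glycerol. Incubated 60 min at 33°C. Products resolved on 13.5% Tricine SDS-PAGE and detected by autoradiography.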

[23] = tested on: Enterovirus A71; experiment: Antiviral activity against 0.001 PFU/cell EV71 TW/2231/98 infected in human RD cells assessed as inhibition of viral plaque formation after 5 passages by plaque formation assay; assay type: functional, organism-based; settings: Enterovirus A, TW/2231/98, RD
[24] = tested on: Human alphaherpesvirus 1; experiment: Antiviral activity against HSV1 infected in human RD cells assessed as protection against virus-induced cytopathogenicity; assay type: functional, organism-based; settings: Human alphaherpesvirus 1, RD
[25] = tested on: Enterovirus A71; experiment: Antiviral activity against 1 MOI EV71 infected in human RD cells assessed as inhibition of viral progeny production at 1 uM treated 2 hrs postinfection measured after 16 hrs; assay type: functional; settings: Enterovirus A
[26] = tested on: Enterovirus A71; experiment: Antiviral activity EV71 4643 infected in human RD cells assessed as protection against virus-induced cytopathogenicity; assay type: functional, organism-based; settings: Enterovirus A, 4643, RD; in short: as §1
[27] = tested on: Enterovirus A71; experiment: Antiviral activity EV71 1743 infected in human RD cells assessed as protection against virus-induced cytopathogenicity; assay type: functional, organism-based; settings: Enterovirus A, 1743, RD; in short: as §1
[28] = tested on: Polymerase 3D (Human enterovirus 71 STH/MCN/2006), B2G369 [R163K]; experiment: Inhibition of EV71 recombinant 3D polymerase R163K mutant expressed in Escherichia coli BL21 (DE3) assessed as enzyme activity at 250 to 500 uM by polymerase elongation assay; set-up: scale not given: the % may be the effect or the level left; settings: Enterovirus A71
[29] = tested on: rhinovirus A2; experiment: Antiviral activity against HRV2 infected in human RD cells assessed as protection against virus-induced cytopathogenicity; assay type: functional, organism-based; settings: Rhinovirus A; in short: as §1
[30] = tested on: Influenza A virus; experiment: Antiviral activity against Influenza A virus (A/WSN/1933(H1N1)) infected in human RD cells assessed as protection against virus-induced cytopathogenicity; assay type: functional, organism-based; in short: as §1
[31] = tested on: Human alphaherpesvirus 2; experiment: Antiviral activity against HSV2 infected in human RD cells assessed as protection against virus-induced cytopathogenicity; assay type: functional, organism-based; settings: Human alphaherpesvirus 2, RD
[32] = tested on: Coxsackievirus B6; experiment: Antiviral activity against Coxsackievirus B6 infected in human RD cells assessed as protection against virus-induced cytopathogenicity; assay type: functional, organism-based; settings: Enterovirus B; in short: as §1
[33] = tested on: Enterovirus A71; experiment: Antiviral activity against EV71 harboring 3D […] R163K mutant gene infected in human RD cells assessed as inhibition of viral plaque formation 16 hrs by plaque formation assay; assay type: functional, organism-based; settings: Enterovirus A
[34] = tested on: Enterovirus A71; experiment: Antiviral activity against EV71 infected in human RD cells assessed as inhibition of viral plaque formation 16 hrs by plaque formation assay; assay type: functional, organism-based; settings: Enterovirus A
[35] = tested on: Coxsackievirus B2; experiment: Antiviral activity against Coxsackievirus B2 infected in human RD cells assessed as protection against virus-induced cytopathogenicity; assay type: functional, organism-based; settings: Enterovirus B; in short: as §1
[36] = tested on: Coxsackievirus A24; experiment: Antiviral activity against Coxsackievirus A24 infected in human RD cells assessed as protection against virus-induced cytopathogenicity; assay type: functional, organism-based; settings: Enterovirus C; in short: as §1
[37] = tested on: Enterovirus A71; experiment: Antiviral activity against 0.001 PFU/cell EV71 TW/2231/98 infected in human RD cells assessed as inhibition of viral plaque formation after 10 passages by plaque formation assay; assay type: functional, organism-based; settings: Enterovirus A, TW/2231/98, RD
[38] = tested on: Enterovirus A71; experiment: Antiviral activity EV71 2231 infected in human RD cells assessed as protection against virus-induced cytopathogenicity; assay type: functional, organism-based; settings: Enterovirus A, 2231, RD; in short: as §1
[39] = tested on: Enterovirus A71; experiment: Antiviral activity against EV71 harboring VP1 […] V192M mutant gene infected in human RD cells assessed as inhibition of viral plaque formation 16 hrs by plaque formation assay; assay type: functional, organism-based
[40] = Antiviral activity against Coxsackievirus A10 infected in human RD cells assessed as protection against virus-induced cytopathogenicity; assay type: functional, cell-based; settings: Enterovirus A; in short: as §1
[41] = tested on: Coxsackievirus A9; experiment: Antiviral activity against Coxsackievirus A9 infected in human RD cells assessed as protection against virus-induced cytopathogenicity; assay type: functional, organism-based; settings: Enterovirus B; in short: as §1
[42] = tested on: Enterovirus A71; experiment: Antiviral activity EV71 BrCr infected in human RD cells assessed as protection against virus-induced cytopathogenicity; assay type: functional, organism-based; settings: Enterovirus A; in short: as §1
[43] = tested on: Enterovirus A71; experiment: Antiviral activity against 1 MOI EV71 infected in human RD cells assessed as inhibition of IRES-mediated viral RNA translation at 2 uM after 6 to 14 hrs by luciferase reporter gene assay; assay type: functional, organism-based

Structure (SMILES): Cc1ccsc1C(c1ccccc1Br)N1CCN(c2ncnc3c2cnn3-c2ccccc2)CC1 (stereo not drawn)
- Activity [1]: 76%
- EC50 [2]: 5900 nM
- CC50 at 16 h [3]: 100000 nM
- EC50 [4]: 23 nM
- EC50 [5]: 240 nM
- inhibition [6]: inactive
- inhibition [7]: Dose-dependent effect
- EC50 [8]: 260 nM
- Ratio CC50/EC50 [9]: 625
- EC50 [10]: 279 nM
- EC50 [11]: 130 nM
- EC50 [12]: 1220 nM
- EC50 [13]: 230 nM
- inhibition at 2 µM [14]: 87%
- inhibition [15]: Active
- EC50 [16]: 160 nM
- Activity [17]: 95%
- EC50 [18]: > 25000 nM
- EC50 [19]: 740 nM
- EC50 [20]: 80 nM
- EC50 [21]: > 25000 nM
- inhibition [22]: inactive
- EC50 [23]: 250 nM
- EC50 [24]: > 25000 nM
- inhibition at 1 µM [25]: 79%
- EC50 [26]: 130 nM
- EC50 [27]: 440 nM
- Activity [28]: 28%
- EC50 [29]: 1690 nM
- EC50 [30]: 5980 nM
- EC50 [31]: > 25000 nM
- EC50 [32]: 330 nM
- EC50 [33]: > 25000 nM
- EC50 [34]: 308 nM
- EC50 [35]: 70 nM
- EC50 [36]: 80 nM
- EC50 [37]: > 25000 nM
- EC50 [38]: 980 nM
- EC50 [39]: 240 nM
- EC50 [40]: 1060 nM
- EC50 [41]: 990 nM
- EC50 [42]: 150 nM
- inhibition [43]: inactive
